Reference: PubChem BioAssay
Active and inactive are the calls of the source.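 How the source made its calls, unless noted: active means viability at or below 10% of carrier control in both of two separate runs; inconclusive means viability at or below 10% in only one of the two runs; inactive means the rest.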

How the values were obtained:
[1] = reducers of endogenous Her2 protein level, primary screen, SKBR3 breast tumor cells, AlphaScreen, ATP viability (AID 461;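 active means Her2 level under about 52% in both replicate screens, with viability over 70% of control, limit read from the data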;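 on Her2 level: lower value means less Her2 protein in the cells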;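 on viability: percent of carrier control wells set as 100% viability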); details: 18-24 h, measured here: SKBR3 viability, ATP luminescence, at 10 µM
[2] = target: Receptor tyrosine-protein kinase erbB-2 (Homo sapiens) (UniProt P04626); assay: as above; details: 18-24 h, at 10 µM, stronger effect = lower value
Sequence of Receptor tyrosine-protein kinase erbB-2 (Homo sapiens) (P04626 whole entry, looked up): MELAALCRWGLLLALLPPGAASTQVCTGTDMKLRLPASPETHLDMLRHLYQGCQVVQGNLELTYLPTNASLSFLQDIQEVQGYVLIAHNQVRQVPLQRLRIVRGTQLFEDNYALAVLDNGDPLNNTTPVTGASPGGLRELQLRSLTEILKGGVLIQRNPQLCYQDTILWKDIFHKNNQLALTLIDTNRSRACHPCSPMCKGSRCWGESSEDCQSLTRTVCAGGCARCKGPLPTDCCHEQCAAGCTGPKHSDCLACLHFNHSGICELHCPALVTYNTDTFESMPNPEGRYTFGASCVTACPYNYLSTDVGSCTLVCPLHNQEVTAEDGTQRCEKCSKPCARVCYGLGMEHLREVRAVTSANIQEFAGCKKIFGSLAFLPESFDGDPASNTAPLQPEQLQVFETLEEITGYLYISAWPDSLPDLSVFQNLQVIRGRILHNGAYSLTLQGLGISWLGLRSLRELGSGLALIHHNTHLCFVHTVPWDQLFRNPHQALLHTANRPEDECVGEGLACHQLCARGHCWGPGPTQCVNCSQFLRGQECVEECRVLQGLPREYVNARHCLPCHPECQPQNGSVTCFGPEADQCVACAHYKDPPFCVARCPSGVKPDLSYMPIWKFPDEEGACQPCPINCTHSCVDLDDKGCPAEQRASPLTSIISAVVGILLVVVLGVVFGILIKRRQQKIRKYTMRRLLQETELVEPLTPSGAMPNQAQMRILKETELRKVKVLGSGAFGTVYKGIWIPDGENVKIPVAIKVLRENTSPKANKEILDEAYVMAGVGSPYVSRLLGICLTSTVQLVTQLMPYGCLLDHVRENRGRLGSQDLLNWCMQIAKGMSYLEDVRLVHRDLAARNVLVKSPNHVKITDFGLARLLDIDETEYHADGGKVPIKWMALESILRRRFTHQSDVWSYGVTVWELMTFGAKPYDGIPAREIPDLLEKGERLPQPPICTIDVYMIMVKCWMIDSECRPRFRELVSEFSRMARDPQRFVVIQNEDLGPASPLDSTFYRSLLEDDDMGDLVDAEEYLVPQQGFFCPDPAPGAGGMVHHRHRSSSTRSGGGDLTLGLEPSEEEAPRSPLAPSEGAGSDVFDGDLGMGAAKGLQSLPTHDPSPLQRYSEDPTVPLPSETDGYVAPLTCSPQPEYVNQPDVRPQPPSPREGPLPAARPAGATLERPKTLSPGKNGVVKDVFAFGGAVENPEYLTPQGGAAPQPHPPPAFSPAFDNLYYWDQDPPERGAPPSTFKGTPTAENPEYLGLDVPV

[3] = SK-BR-3 cell growth inhibitors, pilot screen, 24 h, human (AID 572); details: SK-BR-3 viability, CellTiter-Glo luminescence, at 10 µM, stronger effect = lower value;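 further: compound exposure lasted between 18 and 24 h rather than exactly 24 h; 100% = carrier-treated control wells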
[4] = HUVEC growth inhibition – cell-based, human, primary screen (AID 575;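 active means viability at or below 30% in both replicate assays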;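 further: 100% = median of untreated cell wells with 0.1% DMSO on each plate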); details: HUVEC proliferation, CellTiter-Glo luminescence, 72 h; at 10 µM; stronger effect = lower value
Procedure, shortened: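 Timing: 72 h treatment at 37 °C; material: HUVEC primary cells; technique: CellTiter-Glo luminescence measuring cellular ATP; controls: vehicle and MePR control wells; measure: percent of median DMSO-control luminescence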

[5] = growth inhibitors of H69AR lung tumor, primary screen, human, duplicate replicates (AID 580;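 active means viability at or under a set limit in both replicates, limit being median viability minus 3 SD, cut at about 48% in these data, passing the limit was not always enough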;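 further: 100% = mean luminescence of untreated wells and 0% = no signal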); details: H69AR lung tumor cells viability, ATP luminescence, 72 h; at 10 µM; stronger effect = lower value
[6] = reversal of MRP1-mediated doxorubicin resistance, pilot screen, H69AR cells, doxorubicin co-treatment (AID 601;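 active means viability loss from added drug above about 55%, and viability with drug at most 40%, in both replicates, limit read from the data, passing the limit was not always enough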); details: CellTiter-Glo, 72 h, at 10 µM; for differential viability (reversal): stronger effect = higher value
[7] = 384-well plate pilot, post-Golgi transport modulator project, inhibition of yeast transport mutant growth (AID 636; in the data active means inhibition above about 31%); details: absorbance 615 nm, about 18 h, stronger effect = higher value
[8] = growth suppression of yeast trafficking mutant, preliminary HTS, modulators of trafficking downstream of Golgi apparatus project, 1536-format plate, OD 615 nm (AID 637; in the data active means inhibition above about 30%); details: yeast transport mutant growth, absorbance 615 nm, 18 h; stronger effect = higher value
[9] = H69AR cells + 2 uM doxorubicin, measured here: viability with 2 uM doxorubicin, stronger effect = lower value
[10] = H69AR cells, compound alone cytotoxicity

CC1CCCCC1NC(=O)CN1CCN(Cc2ccccc2Cl)C1=O (stereo not given)
viability [1]: 102% | Her2 level [2]: 97% (inactive) | viability [3]: 102% (inactive) | viability [4]: 90.9% (inactive) | viability [5]: 80.4% (inactive) | differential viability (reversal) ([6]; H69AR cells + 2 uM doxorubicin): 11.9% (inactive) | viability [6, 9]: 68.5% | viability [6, 10]: 80.4% | inhibition [7]: -4.68% (inactive) | inhibition [8]: -7.67% (inactive)

COc1ccc2cc(C#N)c(SCC(=O)N3CCCC3)nc2c1
viability [1]: 97% | Her2 level [2]: 81% (inactive) | viability [3]: 97% (inactive) | viability [4]: 90.4% (inactive) | viability [5]: 70.2% (inactive) | differential viability (reversal) ([6]; H69AR cells + 2 uM doxorubicin): -5.28% (inactive) | viability [6, 9]: 75.5% | viability [6, 10]: 70.2% | inhibition [7]: 0.95% (inactive) | inhibition [8]: -5.08% (inactive)

COC(=O)Nc1ccc(NC(C)=O)cc1
viability [1]: 96% | Her2 level [2]: 116% (inactive) | viability [3]: 96% (inactive) | viability [4]: 103% (inactive) | viability [5]: 91% (inactive) | differential viability (reversal) ([6]; H69AR cells + 2 uM doxorubicin): 8.88% (inactive) | viability [6, 9]: 82.1% | viability [6, 10]: 91% | inhibition [7]: 5.84% (inactive) | inhibition [8]: -8.36% (inactive)

COc1cc(OC)cc(C(=O)NCCN2CCOCC2)c1
viability [1]: 105% | Her2 level [2]: 92% (inactive) | viability [3]: 105% (inactive) | viability [4]: 98.3% (inactive) | viability [5]: 94.1% (inactive) | differential viability (reversal) ([6]; H69AR cells + 2 uM doxorubicin): 1.49% (inactive) | viability [6, 9]: 92.6% | viability [6, 10]: 94.1% | inhibition [7]: -4.47% (inactive) | inhibition [8]: -4.36% (inactive)

CCOC(=O)CNC(=O)C(Cc1ccccc1)NS(=O)(=O)c1ccc2c(c1)CCC(=O)N2 (stereo not given)
viability [1]: 101% | Her2 level [2]: 114% (inactive) | viability [3]: 101% (inactive) | viability [4]: 92.8% (inactive) | viability [5]: 90.7% (inactive) | differential viability (reversal) ([6]; H69AR cells + 2 uM doxorubicin): -0.925% (inactive) | viability [6, 9]: 91.7% | viability [6, 10]: 90.7% | inhibition [7]: 1.84% (inactive) | inhibition [8]: -5.64% (inactive)

CN1C(=O)CC(C(=O)Nc2ccc(F)cc2)SC1=Nc1ccc2c(c1)OCO2 (stereo not given)
viability [1]: 88% | Her2 level [2]: 73% (inactive) | viability [3]: 88% (inactive) | viability [4]: 95% (inactive) | viability [5]: 82.5% (inactive) | differential viability (reversal) ([6]; H69AR cells + 2 uM doxorubicin): 2.84% (inactive) | viability [6, 9]: 79.6% | viability [6, 10]: 82.5% | inhibition [7]: -7.16% (inactive) | inhibition [8]: 0.83% (inactive)

CCOC(=O)C1CCN(C(=O)C2(NC(=O)Nc3ccccc3Cl)CCCCC2)CC1
viability [1]: 133% | Her2 level [2]: 98% (inactive) | viability [3]: 133% (inactive) | viability [4]: 105% (inactive) | viability [5]: 87.9% (inactive) | differential viability (reversal) ([6]; H69AR cells + 2 uM doxorubicin): 7.69% (inactive) | viability [6, 9]: 80.2% | viability [6, 10]: 87.9% | inhibition [7]: -1.95% (inactive) | inhibition [8]: -1.11% (inactive)

O=C(O)c1oc2ccccc2c1-n1cccc1
viability [1]: 102% | Her2 level [2]: 86.5% (inactive) | viability [3]: 102% (inactive) | viability [4]: 102% (inactive) | viability [5]: 96.8% (inactive) | differential viability (reversal) ([6]; H69AR cells + 2 uM doxorubicin): -0.995% (inactive) | viability [6, 9]: 97.8% | viability [6, 10]: 96.8% | inhibition [7]: -4.8% (inactive) | inhibition [8]: 0.16% (inactive)

CCOC(=O)N1CCN(c2c(N3CCN(c4ccccc4OC)CC3)c(=O)c2=O)CC1
viability [1]: 94.5% | Her2 level [2]: 104% (inactive) | viability [3]: 94.5% (inactive) | viability [4]: 109% (inactive) | viability [5]: 84.2% (inactive) | differential viability (reversal) ([6]; H69AR cells + 2 uM doxorubicin): 8.68% (inactive) | viability [6, 9]: 75.5% | viability [6, 10]: 84.2% | inhibition [7]: -4% (inactive) | inhibition [8]: -7.38% (inactive)

O=C(NCc1ccco1)C1(S(=O)(=O)c2ccc(Cl)cc2)CC1
viability [1]: 94% | Her2 level [2]: 86% (inactive) | viability [3]: 94% (inactive) | viability [4]: 103% (inactive) | viability [5]: 71.2% (inactive) | differential viability (reversal) ([6]; H69AR cells + 2 uM doxorubicin): -21.5% (inactive) | viability [6, 9]: 92.8% | viability [6, 10]: 71.2% | inhibition [7]: -0.65% (inactive) | inhibition [8]: 24.1% (inactive)

Cn1c(SCCN2CCCCC2)nnc1-c1ccccc1Br
viability [1]: 94.5% | Her2 level [2]: 95.5% (inactive) | viability [3]: 94.5% (inactive) | viability [4]: 105% (inactive) | viability [5]: 105% (inactive) | differential viability (reversal) ([6]; H69AR cells + 2 uM doxorubicin): 9.74% (inactive) | viability [6, 9]: 95.3% | viability [6, 10]: 105% | inhibition [7]: -4.4% (inactive) | inhibition [8]: 5.48% (inactive)

COc1ccccc1N1CCN(C(=O)CCNS(=O)(=O)c2ccc3c(c2)CCC(=O)N3)CC1
viability [1]: 89% | Her2 level [2]: 81.5% (inactive) | viability [3]: 89% (inactive) | viability [4]: 106% (inactive) | viability [5]: 89.8% (inactive) | differential viability (reversal) ([6]; H69AR cells + 2 uM doxorubicin): -0.605% (inactive) | viability [6, 9]: 90.4% | viability [6, 10]: 89.8% | inhibition [7]: -4.53% (inactive) | inhibition [8]: 2.62% (inactive)

CCOC(=O)c1ccc2[nH]c(C)c(CN3CCN(C)CC3)c(=O)c2c1
viability [1]: 114% | Her2 level [2]: 81% (inactive) | viability [3]: 114% (inactive) | viability [4]: 97.9% (inactive) | viability [5]: 91.4% (inactive) | differential viability (reversal) ([6]; H69AR cells + 2 uM doxorubicin): -0.335% (inactive) | viability [6, 9]: 91.8% | viability [6, 10]: 91.4% | inhibition [7]: -7.03% (inactive) | inhibition [8]: 2.79% (inactive)

CCOC(=O)c1ccc(NC(=O)CCc2nc(-c3cccc(C)c3)no2)cc1
viability [1]: 114% | Her2 level [2]: 97.5% (inactive) | viability [3]: 114% (inactive) | viability [4]: 40.8% (inactive) | viability [5]: 86.2% (inactive) | differential viability (reversal) ([6]; H69AR cells + 2 uM doxorubicin): -12.8% (inactive) | viability [6, 9]: 99.1% | viability [6, 10]: 86.2% | inhibition [7]: 0.41% (inactive) | inhibition [8]: 13% (inactive)

CN(Cc1ccccc1)c1nc2c(c(=O)[nH]c(=O)n2C)n1Cc1ccccc1Cl
viability [1]: 114% | Her2 level [2]: 87.5% (inactive) | viability [3]: 114% (inactive) | viability [4]: 82.2% (inactive) | viability [5]: 85.4% (inactive) | differential viability (reversal) ([6]; H69AR cells + 2 uM doxorubicin): 4.96% (inactive) | viability [6, 9]: 80.4% | viability [6, 10]: 85.4% | inhibition [7]: -5.2% (inactive) | inhibition [8]: 8.36% (inactive)

N#Cc1c(NC(=O)CSc2nnnn2C2CCCC2)sc2c1CCCC2
viability [1]: 82.5% | Her2 level [2]: 85% (inactive) | viability [3]: 82.5% (inactive) | viability [4]: 94.6% (inactive) | viability [5]: 69.9% (inactive) | differential viability (reversal) ([6]; H69AR cells + 2 uM doxorubicin): 1.64% (inactive) | viability [6, 9]: 68.2% | viability [6, 10]: 69.9% | inhibition [7]: -0.53% (inactive) | inhibition [8]: 0.16% (inactive)
